Assay results pooled from the literature.
Target: Mitogen-activated protein kinase 12 (MAPK12, Homo sapiens, UniProt P53778)
Residues used in one study (P53778 1-367): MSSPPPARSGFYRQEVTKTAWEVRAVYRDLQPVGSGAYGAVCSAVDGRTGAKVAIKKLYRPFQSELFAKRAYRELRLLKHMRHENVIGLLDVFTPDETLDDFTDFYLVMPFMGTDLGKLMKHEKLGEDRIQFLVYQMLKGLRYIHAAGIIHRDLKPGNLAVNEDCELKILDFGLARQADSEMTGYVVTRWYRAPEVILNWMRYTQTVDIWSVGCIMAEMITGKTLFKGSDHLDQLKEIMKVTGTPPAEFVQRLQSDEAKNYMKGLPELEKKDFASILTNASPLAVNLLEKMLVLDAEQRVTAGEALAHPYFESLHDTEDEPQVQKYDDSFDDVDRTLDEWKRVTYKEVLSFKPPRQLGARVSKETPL

| SMILES | effect on | method | tested at | remaining binding |
| --- | --- | --- | --- | --- |
| CCN1CCN(Cc2ccc(C(=O)Nc3ccc(C)c(Oc4ccc5c(c4)CC(=O)N5)c3)cc2C(F)(F)F)CC1 | binding | competition with immobilised ligand | 1 µM | 100% |
| O=C(Nc1c[nH]nc1C(=O)NC1CCNCC1)c1cc(F)cc(F)c1 | binding | competition with immobilised ligand | 1 µM | 100% |
| O=C(Nc1cnc(Oc2ccc(F)cc2)nc1)N1CCc2ncccc2[C@@H]1c1ccc(F)cc1 | cell-free assay | competition with immobilised ligand | 1 µM | 96% |
| COc1cnc(Nc2cccc(S(N)(=O)=O)c2)nc1N1CCN(c2ccccc2)C(=O)C1 | binding | competition with immobilised ligand | 1 µM | 100% |
| O=C(Nc1cccnn1)N1CC(C/C=C/c2cncc(Oc3ccc(C(F)(F)F)cn3)n2)C1 | cell-free assay | competition with immobilised ligand | 1 µM | 100% |
| Cc1cnn2ncc(-c3ccnc(N(C)C)n3)c2c1 | binding | – | 1 µM | 85% |
| CNC(=O)[C@@H]1CC[C@@H](n2c(-c3ccc4cnccc4c3)nc3ccc(C(=O)NCc4cccc(C(N)=O)c4)cc32)C1 | binding | competition with immobilised ligand | 1 µM | 100% |
| CN(CCCC(F)(F)F)c1nccc(-c2cnn3ncccc23)n1 | binding | – | 1 µM | 100% |
| CNC(=O)Nc1ccc2c(c1)[C@@]1(CC2)OC(=O)N(CC(=O)N(Cc2ccc(F)cc2)[C@@H](C)C(F)(F)F)C1=O | cell-free assay | competition with immobilised ligand | 1 µM | 96% |
| O=C(c1ccc(Nc2ncc(Cl)c(-c3cc4ccccc4s3)n2)cc1)N1CCC(N2CCCC2)CC1 | binding | competition with immobilised ligand | 1 µM | 86% |
| CN(C)c1nccc(-c2cnc3ncccn23)n1 | binding | – | 1 µM | 90% |
| Cc1c[nH]c2nccc(Oc3c(F)cc(Nc4cc(Cl)nc(N)n4)cc3F)c12 | cell-free assay | competition with immobilised ligand | 0.1 µM | 100% |
| O=C(c1ccc(Nc2nccc(-c3cc4ccccc4s3)n2)cc1)N1CCC(N2CCCC2)CC1 | binding | competition with immobilised ligand | 1 µM | 88% |
| F[C@@H]1CCN(c2nccc(-c3cnn4ncccc34)n2)C1 | binding | – | 1 µM | 100% |
| COc1ccc2cc(OCC3(C(=O)O)CN(C(=O)c4ccc(F)cc4)C3)ccc2c1 | cell-free assay | competition with immobilised ligand | 1 µM | 100% |
| O=C(c1ccc(Nc2ncc(Cl)c(-c3ccc(Cl)s3)n2)cc1)N1CCC(N2CCCC2)CC1 | binding | competition with immobilised ligand | 1 µM | 100% |
| CN(C)c1nccc(-c2cnn3ncccc23)n1 | binding | – | 1 µM | 60% |
| C=CC(=O)N1CCC(C(=O)NCC(=O)N2CCN(c3nc(-c4cnc(N)nc4C(F)F)nc(N4CCOCC4)n3)CC2)CC1 | binding | competition with immobilised ligand | 1 µM | 96% |
| CN(c1ccnc(CNc2nc(Nc3ccc4c(c3)CC(=O)N4)ncc2C(F)(F)F)n1)S(C)(=O)=O | cell-free assay | competition with immobilised ligand | 1 µM | 58% |
| C[C@@H]1CCN(c2nccc(-c3cnn4ncccc34)n2)C1 | binding | – | 1 µM | 47% |
| Nc1ncc2c(n1)-c1c([nH]c3ccc(C#CC4CC4)cc13)CCCC2 | binding | competition with immobilised ligand | 1 µM | 98% |
